How the values were obtained:
Beta-secretase 1 [1] = biological target: T1, Beta-secretase 1 (Homo sapiens, UniProt P56817); test: Inhibition of human BACE1 at 50 uM by FRET assay
Procedure, shortened: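 FRET assay kit for BACE-1 activity, run per a previously described protocol; each compound was tested at 50 µM as the initial screening concentration; percent inhibition is given as the mean of duplicate measurements.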

Beta-secretase 1 [2] = biological target: T1, Beta-secretase 1; test: Inhibition of human BACE1 by FRET assay
Procedure, shortened: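 IC50 values were measured against BACE-1 with a FRET assay kit following an earlier-described protocol; values are means of duplicate measurements.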

T1 sequence (P56817 whole entry): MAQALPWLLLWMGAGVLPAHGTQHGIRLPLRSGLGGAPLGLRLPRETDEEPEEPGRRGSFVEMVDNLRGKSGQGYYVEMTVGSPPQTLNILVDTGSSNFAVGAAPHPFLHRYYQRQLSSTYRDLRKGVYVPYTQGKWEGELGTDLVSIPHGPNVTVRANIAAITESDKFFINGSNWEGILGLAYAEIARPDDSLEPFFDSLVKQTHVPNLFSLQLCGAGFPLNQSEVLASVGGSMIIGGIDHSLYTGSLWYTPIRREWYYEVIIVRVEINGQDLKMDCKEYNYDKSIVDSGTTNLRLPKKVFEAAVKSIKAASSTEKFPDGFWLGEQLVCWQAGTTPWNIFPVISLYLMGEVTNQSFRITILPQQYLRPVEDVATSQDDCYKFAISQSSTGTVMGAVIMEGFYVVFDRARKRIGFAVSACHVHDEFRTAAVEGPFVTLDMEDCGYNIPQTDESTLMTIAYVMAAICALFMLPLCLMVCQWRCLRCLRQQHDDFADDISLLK

Compound | inhibition (Beta-secretase 1 [1]) [%] | IC50 (Beta-secretase 1 [2]) [µM]
O=C(CSc1nc2ccc(Nc3nc(N4CCCC4)nc(N4CCCC4)n3)cc2s1)c1ccccc1 | 93 | 20
O=C(CSc1nc2ccc(Nc3nc(N4CCCC4)nc(N4CCCC4)n3)cc2s1)NCCOc1ccccc1 | 88 | 3
COc1ccc(OC)c(NC(=O)CSc2nc3ccc(Nc4nc(N5CCCCC5)nc(N5CCCCC5)n4)cc3s2)c1 | 73 | 18
CCOc1ccc(NC(=O)CSc2nc3ccc(Nc4nc(N5CCCCC5)nc(N5CCCCC5)n4)cc3s2)cc1 | 77 | 17.2
O=C(CSc1nc2ccc(Nc3nc(N4CCCCC4)nc(N4CCCCC4)n3)cc2s1)Nc1ccccc1 | 58 | > 50
Cc1ccccc1NC(=O)CSc1nc2ccc(Nc3nc(N4CCOCC4)nc(N4CCOCC4)n3)cc2s1 | 0.5 | –
O=C(CSc1nc2ccc(Nc3nc(N4CCOCC4)nc(N4CCOCC4)n3)cc2s1)Nc1ccccc1Cl | 50 | 50
CCOC(=O)CSc1nc2ccc(Nc3nc(N4CCCC4)nc(N4CCCC4)n3)cc2s1 | 100 | 1.77
O=C(CSc1nc2ccc(Nc3nc(N4CCOCC4)nc(N4CCOCC4)n3)cc2s1)NCCOc1ccccc1 | 0 | –
O=C(CSc1nc2ccc(Nc3nc(N4CCOCC4)nc(N4CCOCC4)n3)cc2s1)NCc1ccccc1 | 50 | 50
O=C(CSc1nc2ccc(Nc3nc(N4CCOCC4)nc(N4CCOCC4)n3)cc2s1)N1CCOCC1 | 16 | –
Cc1ccc(CNC(=O)CSc2nc3ccc(Nc4nc(N5CCOCC5)nc(N5CCOCC5)n4)cc3s2)cc1 | 0 | –
O=C(CSc1nc2ccc(Nc3nc(N4CCOCC4)nc(N4CCOCC4)n3)cc2s1)N1c2ccccc2CCc2ccccc21 | 100 | 14.7
O=C(CSc1nc2ccc(Nc3nc(N4CCOCC4)nc(N4CCOCC4)n3)cc2s1)Nc1cccc(C(F)(F)F)c1 | 0 | –
Cc1cc(C)c(NC(=O)CSc2nc3ccc(Nc4nc(N5CCOCC5)nc(N5CCOCC5)n4)cc3s2)c(C)c1 | 82 | > 50
CCOc1ccc(NC(=O)CSc2nc3ccc(Nc4nc(N5CCOCC5)nc(N5CCOCC5)n4)cc3s2)cc1 | 100 | > 50
O=C(CSc1nc2ccc(Nc3nc(N4CCCC4)nc(N4CCCC4)n3)cc2s1)NCc1ccco1 | 87 | 0.69
O=C(CSc1nc2ccc(Nc3nc(N4CCCC4)nc(N4CCCC4)n3)cc2s1)NCc1ccccc1 | 83 | 1.7
CCOC(=O)CSc1nc2ccc(Nc3nc(N4CCOCC4)nc(N4CCOCC4)n3)cc2s1 | 42 | –
O=C(CSc1nc2ccc(Nc3nc(N4CCCC4)nc(N4CCCC4)n3)cc2s1)Nc1ccccc1 | 100 | 0.12
O=C(CSc1nc2ccc(Nc3nc(N4CCCCC4)nc(N4CCCCC4)n3)cc2s1)c1ccc(F)cc1 | 80 | 20
Cc1cccc(NC(=O)CSc2nc3ccc(Nc4nc(N5CCCC5)nc(N5CCCC5)n4)cc3s2)c1C | 100 | 2.83

Source: ChEMBL document CHEMBL1268833, “Molecular docking and structure-activity relationship studies on benzothiazole based non-peptidic BACE-1 inhibitors” (Bioorg Med Chem Lett, 2010)
